# From PubChem BioAssay
# NPY2 pot ag – potentiators or agonists of human neuropeptide Y receptor Y2 | P49146 | cells expressing NPY-Y2, potentiator/agonist read-out | activation, % at 3.6 µM | 0.45% of 220,000 active | AID 1359; in the data active = activation above about 27%;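 note: cells stimulated with NPY near EC25 plus isoproterenol at EC100; 0% = vehicle plus submaximal agonist and 100% = vehicle plus saturating agonist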
# Target sequence (P49146 whole entry, looked up): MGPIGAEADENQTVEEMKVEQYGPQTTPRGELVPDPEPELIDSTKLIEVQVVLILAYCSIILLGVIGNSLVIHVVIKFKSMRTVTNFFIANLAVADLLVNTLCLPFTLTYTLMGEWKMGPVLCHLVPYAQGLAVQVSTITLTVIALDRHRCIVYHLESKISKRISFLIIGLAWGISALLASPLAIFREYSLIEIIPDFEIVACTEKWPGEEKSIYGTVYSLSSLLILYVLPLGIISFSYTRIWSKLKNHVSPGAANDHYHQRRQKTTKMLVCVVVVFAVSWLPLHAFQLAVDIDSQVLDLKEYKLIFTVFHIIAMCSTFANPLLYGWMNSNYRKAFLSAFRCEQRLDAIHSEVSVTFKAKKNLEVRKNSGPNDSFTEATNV
# NPY Y2 blocker – antagonists of human neuropeptide Y receptor Y2. NPY-Y2 expressing cells, antagonist mode. AID 793. inhibition, % at 2.7 µM. 0.99% of 140,000 active; in the data active = inhibition above about 17%;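 note: 0% = vehicle with agonist challenge and 100% = reference antagonist with challenge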
# NPY1 pot ag – potentiates or activates human NPY-Y1 receptor; activation, % at 3.6 µM; 0.37% of 220,000 active; P25929; NPY-Y1 expressing cells, potentiator/agonist activation; AID 1304; in the data active = activation above about 33%, passing the limit was not always enough;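 note: cells stimulated with NPY at EC10 then isoproterenol at EC100; 0% = low agonist plus stimulus and 100% = saturating agonist plus stimulus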
# NPY Y1 blocker – blocks the human neuropeptide Y Y1 receptor | inhibition, % at 3.6 µM | HEK293-CNG Y1 cells, membrane potential fluorescence; NPY at EC95, then isoproterenol | 1% of 200,000 active | AID 1040 | P25929;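 active = inhibition above the campaign mean inhibition of all tested compounds plus 3 SD, cut at about 20% in these data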;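 note: 0% = DMSO wells given NPY plus isoproterenol and 100% = isoproterenol alone without NPY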
#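 Material: HEK293 Y1/CNG channel cell line | Also added: NPY (25 nM), isoproterenol (1 µM), Ro 20-1724 (25 µM) | Compound: One concentration, 3.6 µM, in 0.4% DMSO | Schedule: 3 h dye uptake, 1 h room-temperature compound, 45 min post-isoproterenol | Signal: Membrane-potential fluorescent dye readout | Read-out: % inhibition of NPY effect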
# * = called active by the depositor; . = no result given. Only some compounds are listed: those with a hit (about 1.8% of all), similar ones and a draw of the others.
SMILES,NPY2 pot ag,NPY Y2 blocker,NPY1 pot ag,NPY Y1 blocker
N#C/C(C(N)=O)=c1/ccc2c(c1)N1C3=C(CCCC3)CC3CCCCC31N=2 (configuration not stated),47*,-13,51*,-27
COc1ccccc1NC(=S)Nc1cccc2cnccc12,89*,-3,66*,-14
Cc1nc(=S)c2c([nH]1)-c1ccccc1CC21CCCCC1,-2,.,7,.
C=CCc1ccccc1OCC(O)CN1CCN(c2ccc(OC)cc2)CC1 (configuration not stated),80*,4,91*,-15
CC1CCCN(CCCOc2ccc(Br)cc2Cl)C1 (configuration not stated),-31,.,-7,21*
Cn1c(=O)c2c(nc(SCC(=O)N3CCc4ccccc43)n2Cc2ccc(F)cc2)n(C)c1=O,-5,1,-7,7
CN(C[C@@H](CC1CCCCC1)N(C[C@H](Cc1ccccc1)N(CCc1ccccc1)N=O)N=O)N=O,-9,.,10,3
Cc1ccc(NC(=S)N2CCC(N(C)CC3CCCO3)CC2)cc1 (configuration not stated),10,.,-11,0
CCOC(=O)c1ccc(NC(=S)N2CCSC2c2ccc(Br)cc2)cc1 (configuration not stated),-6,4,29,3
Cc1cccc(-c2nc(=S)c3c(n2Cc2ccco2)CCCC3)c1,-1,22*,1,25*
COC(=O)CSc1nc(-c2ccccc2)cc(-c2ccco2)c1C#N,-22,21*,8,23*
O=S(=O)(c1cccc(-c2nnc3n2CCCCC3)c1)N1CCCC1,-8,.,4,2
CC(O)c1c(OCc2ccccc2)ncnc1OCc1ccccc1 (configuration not stated),-14,3,-27,33*
O=C(CC1CCCCC1)OCn1nnc2ccccc2c1=O,103*,1,107*,0
O=C1NC(=O)C2(COC3(CCCC3)OC2)S1,14,2,-21,2
O=C(O)/C=C(\Oc1ccccc1)C1(O)CCCCC1,-3,.,-1,.
CC(C)C[C@H](NC(=O)c1nc[nH]c1C(=O)NCCCCCNC(=O)OC(C)(C)C)C(=O)OCc1ccccc1,36*,.,39*,-13
Nc1ccc(-c2cc(-c3ccc(N)cc3)nc(-c3ccccc3)n2)cc1,39*,-5,46*,-8
COCC(C)NC(=O)C1CC(c2cccc(Br)c2)=NO1 (configuration not stated),3,1,-29,3
CCOC(=O)c1nn(-c2ccc(Cl)cc2)c2nnc(Cc3ccccc3)c(=O)n12,-14,4,5,-1
CCC(CC)c1nn2c(N)c(/C=C3\C(C)=Nc4ccccc43)c(=O)nc2s1,51*,.,88*,.
CN(c1ccccc1)c1cc(=O)[nH]c(=O)[nH]1,8,1,12,-2
CCOC(=O)N1CCC(NC(=O)c2cc(C(=O)Nc3ccc(S(=O)(=O)N4CCCCC4)cc3)ccc2CO)CC1,-10,.,-14,2
COCCOC(=O)c1c(C)oc2ccc(NS(=O)(=O)c3ccccc3)cc12,-13,5,-3,0
CC(=O)NCCc1c[nH]c2ccc(OCC(O)CNC(C)(C)C)cc12 (configuration not stated),57*,.,81*,.
SMILES,NPY2 pot ag,NPY Y2 blocker,NPY1 pot ag,NPY Y1 blocker
S=C1NCN(CCc2ccccc2)CN1Cc1ccccc1,-7,.,2,.
COC(=O)[C@H]1C[C@@H]1[C@H](NC(=O)c1cnccn1)c1ccccc1,84*,1,23,2
Cc1ccc(NS(=O)(=O)c2ccc(OCC(=O)Nc3cccc([N+](=O)[O-])c3)c(C)c2)cc1,28,-5,44*,-16
COc1ccc(CCN(C)S(=O)(=O)c2ccc(Cl)nc2)cc1OC,1,.,-12,2
COc1cc(OC)cc(C(=O)NCCCN2CCN(CCCNC(=O)c3cc(OC)cc(OC)c3)CC2)c1,-4,1,1,1
CCCCC(CC)CNS(=O)(=O)c1ccc2c(c1)CCN2C(=O)CCC(=O)O (configuration not stated),18,0,41*,-8
Cc1ccc(C2CC(c3cccs3)n3nc(N)nc3N2)cc1 (configuration not stated),12,0,2,22*
COc1cc(N=Nc2cccc(S(N)(=O)=O)c2)c2ccccc2c1N,52*,.,61*,.
Cc1ccc(NC(=O)/C=C/c2cccc(C(F)(F)F)c2)cc1,-11,5,-16,-1
CC(C)c1ccc(/C=C/C(=O)NCCCc2ccccc2)cc1,-28,30*,-14,25*
O=C(c1ccc2c(c1)OCO2)N(CC1CCCO1)C1(C(=O)NC2CCCCC2)CCCCC1 (configuration not stated),-7,29*,-10,22*
CCOCCCNC(=O)c1ccc(CS(=O)(=O)Cc2ccc(C)cc2)o1,3,0,1,-5
O=C(NC1=NCCS1)c1ccc(Cl)c(S(=O)(=O)N2CCOCC2)c1,-3,.,-19,0
OCC1(CCCc2ccccc2)CCN(Cc2cc(F)ccc2F)CC1,-15,.,4,10
Cc1ccc(-c2noc(CSc3nnc(Cc4ccccc4)n3-c3ccc(Cl)cc3)n2)cc1,-35,25*,-37,21*
Cc1cc(S(=O)(=O)NCc2cccnc2)ccc1-n1cnnn1,-3,0,5,5
O=C(c1cccnc1)N1CCN(c2c(Cl)cccc2[N+](=O)[O-])CC1,-20,5,-11,11
Cc1ccc(C)c(OCC(O)CN2CCC(C)CC2)c1C (configuration not stated),-3,5,-4,5
Cc1ccc(-c2nc(=S)c3c(n2Cc2ccco2)CCCC3)cc1,1,16,-33,21*
Cn1ncc(Cl)c1C(=O)Nc1cccc(Cl)c1,3,1,-11,1
COc1cc(-c2cn(S(=O)(=O)c3cccc4nsnc34)nc2N)cc(OC)c1OC,-9,18*,-26,23*
N=c1c2c(-c3ccccc3)c(-c3ccccc3)oc2ncn1CCCN1CCOCC1,-7,27*,-93,21*
COc1cc(NC(=O)COC(=O)Cc2ccc(-c3ccccc3)cc2)cc(OC)c1,-1,2,-5,3
Cc1ccc(C#CC[N+]2(CC#Cc3ccc(C)cc3)CCCCC2)cc1,-4,20*,-31,27*
C=CCc1cccc2cc(C(=O)Nc3ccccc3C(=O)O)c(=O)oc12,45*,.,28,-3
